How the values were obtained:
Canis familiaris [1] = experiment: Inhibition of gastrin tetrapeptide-induced gastric secretion in beagle dog at 16 mg/kg administered directly into stomach via gastric cannula measured after 2 hrs of stimulation; type: functional; settings: Canis lupus familiaris
How it was run: (§1)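 Conscious female beagles (5-9 kg) with chronic gastric fistula. Dose in 50 mL 1% methylcellulose was put into the stomach via the cannula 1 h before gastrin tetrapeptide 64 µg/kg sc (from 640 µg/mL in 30% Me2SO); controls got vehicle. Juice was collected for 2 h. Volume was measured, titratable acid obtained by titration to pH 7 with 0.01 N NaOH, and total acid taken as volume × concentration.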

Canis familiaris [2] = experiment: Toxicity in beagle dog assessed as emesis administered directly into stomach via gastric cannula; type: organism-based, Canis lupus familiaris; settings: in vivo, other
Canis familiaris [3] = experiment: Toxicity in beagle dog assessed as tachycardia administered directly into stomach via gastric cannula; type: organism-based, Canis lupus familiaris; settings: in vivo, other
Canis familiaris [4] = experiment: Toxicity in beagle dog assessed as gastric bleeding administered directly into stomach via gastric cannula; type: organism-based, Canis lupus familiaris; settings: in vivo, other
Canis familiaris [5] = experiment: Inhibition of gastrin tetrapeptide-induced gastric secretion in beagle dog at 4 mg/kg administered directly into stomach via gastric cannula measured after 2 hrs of stimulation; type: functional; settings: Canis lupus familiaris; how it was run: as §1
Canis familiaris [6] = experiment: Inhibition of gastrin tetrapeptide-induced gastric secretion in beagle dog at 8 mg/kg administered directly into stomach via gastric cannula measured after 2 hrs of stimulation; type: functional; settings: Canis lupus familiaris; how it was run: as §1
Canis familiaris [7] = experiment: Inhibition of gastrin tetrapeptide-induced gastric secretion in beagle dog assessed as volume at 8 mg/kg administered directly into stomach via gastric cannula measured after 2 hrs of stimulation; type: functional; settings: Canis lupus familiaris; how it was run: as §1
Canis familiaris [8] = experiment: Inhibition of gastrin tetrapeptide-induced gastric secretion in beagle dog assessed as titratable acid at 8 mg/kg administered directly into stomach via gastric cannula measured after 2 hrs of stimulation; type: functional; settings: Canis lupus familiaris; how it was run: as §1
Canis familiaris [9] = experiment: Inhibition of gastrin tetrapeptide-induced gastric secretion in beagle dog assessed as total acid output at 8 mg/kg administered directly into stomach via gastric cannula measured after 2 hrs of stimulation; type: functional; settings: Canis lupus familiaris; how it was run: as §1
Canis familiaris [10] = experiment: Inhibition of gastrin tetrapeptide-induced gastric secretion in beagle dog assessed as volume at 16 mg/kg administered directly into stomach via gastric cannula measured after 2 hrs of stimulation; type: functional; settings: Canis lupus familiaris; how it was run: as §1
Canis familiaris [11] = experiment: Inhibition of gastrin tetrapeptide-induced gastric secretion in beagle dog assessed as titratable acid at 16 mg/kg administered directly into stomach via gastric cannula measured after 2 hrs of stimulation; type: functional; settings: Canis lupus familiaris; how it was run: as §1
Canis familiaris [12] = experiment: Inhibition of gastrin tetrapeptide-induced gastric secretion in beagle dog assessed as total acid output at 16 mg/kg administered directly into stomach via gastric cannula measured after 2 hrs of stimulation; type: functional; settings: Canis lupus familiaris; how it was run: as §1
Canis familiaris [13] = experiment: Inhibition of histamine-induced gastric secretion in beagle dog assessed as volume at 32 mg/kg administered directly into stomach via gastric cannula measured after 2 hrs of stimulation; type: functional; settings: Canis lupus familiaris
How it was run: (§2)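 Fistulated conscious female beagles (5-9 kg) got the dose intragastrically via cannula in 50 mL 1% methylcellulose, with vehicle controls. Histamine 64 µg base/kg sc (diphosphate in saline) was given 1 h later. Output over 2 h was assessed as volume, titratable acid (titration to pH 7, 0.01 N NaOH) and total acid output (volume × concentration).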

Canis familiaris [14] = experiment: Inhibition of histamine-induced gastric secretion in beagle dog assessed as titratable acid at 32 mg/kg administered directly into stomach via gastric cannula measured after 2 hrs of stimulation; type: functional; settings: Canis lupus familiaris; how it was run: as §2
Canis familiaris [15] = experiment: Inhibition of histamine-induced gastric secretion in beagle dog assessed as total acid output at 32 mg/kg administered directly into stomach via gastric cannula measured after 2 hrs of stimulation; type: functional; settings: Canis lupus familiaris; how it was run: as §2
Canis familiaris [16] = experiment: Inhibition of 2-deoxy-D-glucose-induced gastric secretion in beagle dog assessed as volume at 8 mg/kg administered directly into stomach via gastric cannula measured after 2 hrs of stimulation; type: functional; settings: Canis lupus familiaris
How it was run: (§3)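 Female beagles (5-9 kg), nonanesthetized, with chronic gastric fistula. Test agent was given in 50 mL 1% methylcellulose through the gastric cannula, with vehicle controls, 1 h before 2-deoxy-D-glucose 200 mg/kg sc in saline. The 2 h collection was measured for volume and for acid by titration to pH 7 with 0.01 N NaOH; total acid was calculated as volume × concentration.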

Canis familiaris [17] = experiment: Inhibition of 2-deoxy-D-glucose-induced gastric secretion in beagle dog assessed as titratable acid at 8 mg/kg administered directly into stomach via gastric cannula measured after 2 hrs of stimulation; type: functional; settings: Canis lupus familiaris; how it was run: as §3
Canis familiaris [18] = experiment: Inhibition of 2-deoxy-D-glucose-induced gastric secretion in beagle dog assessed as total acid output at 8 mg/kg administered directly into stomach via gastric cannula measured after 2 hrs of stimulation; type: functional; settings: Canis lupus familiaris; how it was run: as §3
Canis familiaris [19] = experiment: Inhibition of 2-deoxy-D-glucose-induced gastric secretion in beagle dog assessed as volume at 16 mg/kg administered directly into stomach via gastric cannula measured after 2 hrs of stimulation; type: functional; settings: Canis lupus familiaris; how it was run: as §3
Canis familiaris [20] = experiment: Inhibition of 2-deoxy-D-glucose-induced gastric secretion in beagle dog assessed as titratable acid at 16 mg/kg administered directly into stomach via gastric cannula measured after 2 hrs of stimulation; type: functional; settings: Canis lupus familiaris; how it was run: as §3
Canis familiaris [21] = experiment: Inhibition of 2-deoxy-D-glucose-induced gastric secretion in beagle dog assessed as total acid output at 16 mg/kg administered directly into stomach via gastric cannula measured after 2 hrs of stimulation; type: functional; settings: Canis lupus familiaris; how it was run: as §3
Canis familiaris [22] = experiment: Inhibition of gastrin tetrapeptide-induced gastric secretion in beagle dog at 2 mg/kg administered directly into stomach via gastric cannula measured after 2 hrs of stimulation; type: functional; settings: Canis lupus familiaris; how it was run: as §1

For `Cl.N=C(CS)NC(c1ccccc1)c1ccccc1`, the inhibition in vivo at 16 mg/kg (Canis familiaris [1]) was 82%, the Activity (Canis familiaris [2]) was “Toxic” and the Activity (Canis familiaris [3]) was “Toxic”. For the same compound, the Activity (Canis familiaris [4]) was “Toxic”.
With `Cl.N=C(CS)NC1CCCCC1` the inhibition in vivo at 4 mg/kg (Canis familiaris [5]) was 37%, the inhibition in vivo at 8 mg/kg (Canis familiaris [6]) was 79% and the Activity (Canis familiaris [2]) was “Toxic”. For the same compound, the Activity (Canis familiaris [3]) was “Toxic” and the Activity (Canis familiaris [4]) was “Toxic”.
`CC(C)(C)CNC(=N)CS.Cl` was tested, and the inhibition in vivo at 4 mg/kg (Canis familiaris [5]) was 25%, the inhibition in vivo at 8 mg/kg (Canis familiaris [6]) was 95% and the Activity (Canis familiaris [2]) was “Toxic”. The Activity (Canis familiaris [3]) was “Toxic” and the Activity (Canis familiaris [4]) was “Toxic”.
For `CN(C)C(=N)CS.Cl`, the inhibition in vivo at 4 mg/kg (Canis familiaris [5]) was 0%, the inhibition in vivo at 8 mg/kg (Canis familiaris [6]) was 62% and the Activity (Canis familiaris [2]) was “Toxic”. The Activity (Canis familiaris [3]) was “Toxic” and the Activity (Canis familiaris [4]) was “Toxic”.
In the case of `CC(=N)NCc1ccccc1.Cl`, the inhibition in vivo at 16 mg/kg (Canis familiaris [1]) is reported as 19%, the Activity (Canis familiaris [2]) is reported as “Toxic” and the Activity (Canis familiaris [3]) is reported as “Toxic”. The Activity (Canis familiaris [4]) was “Toxic”.
In the case of `Cl.N=C(CS)NCC12CCCC(CCC1)C2`, the inhibition in vivo at 8 mg/kg (Canis familiaris [6]) is reported as 67%, the inhibition in vivo at 16 mg/kg (Canis familiaris [1]) is reported as 23% and the Activity (Canis familiaris [2]) is reported as “Toxic”. For the same compound, the Activity (Canis familiaris [3]) was “Toxic” and the Activity (Canis familiaris [4]) was “Toxic”.
For `CC(S)C(=N)NCC(C)(C)C.Cl` (stereo unspecified), the inhibition in vivo at 8 mg/kg (Canis familiaris [6]) was 0%, the inhibition in vivo at 16 mg/kg (Canis familiaris [1]) was 28% and the Activity (Canis familiaris [2]) was “Toxic”. For the same compound, the Activity (Canis familiaris [3]) was “Toxic” and the Activity (Canis familiaris [4]) was “Toxic”.
`Cl.N=C(CS)NC1CCc2ccccc21` (stereo unspecified) was tested, and the inhibition in vivo at 8 mg/kg (Canis familiaris [6]) was 20%, the inhibition in vivo at 16 mg/kg (Canis familiaris [1]) was 85% and the Activity (Canis familiaris [2]) was “Toxic”. The Activity (Canis familiaris [3]) was “Toxic” and the Activity (Canis familiaris [4]) was “Toxic”.
For `Cl.N=C(CS)NCC12CC3CC(CC(C3)C1)C2`, the inhibition in vivo at 8 mg/kg (Canis familiaris [6]) was 47%, the inhibition in vivo at 16 mg/kg (Canis familiaris [1]) was 74% and the inhibition in vivo at 8 mg/kg (Canis familiaris [7]) was 7%. For the same compound, the inhibition in vivo at 8 mg/kg (Canis familiaris [8]) was 0%, the inhibition in vivo at 8 mg/kg (Canis familiaris [9]) was 8% and the inhibition in vivo at 16 mg/kg (Canis familiaris [10]) was 74%. The inhibition in vivo at 16 mg/kg (Canis familiaris [11]) was 91%, the inhibition in vivo at 16 mg/kg (Canis familiaris [12]) was 83% and the inhibition in vivo at 32 mg/kg (Canis familiaris [13]) was 36%. It also gave an inhibition in vivo at 32 mg/kg (Canis familiaris [14]) of 40%, an inhibition in vivo at 32 mg/kg (Canis familiaris [15]) of 55% and an inhibition in vivo at 8 mg/kg (Canis familiaris [16]) of 31%. The inhibition in vivo at 8 mg/kg (Canis familiaris [17]) was 18%, the inhibition in vivo at 8 mg/kg (Canis familiaris [18]) was 42% and the inhibition in vivo at 16 mg/kg (Canis familiaris [19]) was 79%. For the same compound, the inhibition in vivo at 16 mg/kg (Canis familiaris [20]) was 85%, the inhibition in vivo at 16 mg/kg (Canis familiaris [21]) was 97% and the Activity (Canis familiaris [2]) was “Toxic”. The Activity (Canis familiaris [3]) was “Toxic” and the Activity (Canis familiaris [4]) was “Toxic”.
In the case of `Cl.SCC1=NCCN1`, the inhibition in vivo at 2 mg/kg (Canis familiaris [22]) is reported as 100%, the Activity (Canis familiaris [2]) is reported as “Toxic” and the Activity (Canis familiaris [3]) is reported as “Toxic”. The Activity (Canis familiaris [4]) was “Toxic”.
`Cl.N=C(CO)NCc1ccccc1` was tested, and the inhibition in vivo at 16 mg/kg (Canis familiaris [1]) was 0%, the Activity (Canis familiaris [2]) was “Toxic” and the Activity (Canis familiaris [3]) was “Toxic”. The Activity (Canis familiaris [4]) was “Toxic”.
For `Cl.N=C(CS)NCCCC12CC3CC(CC(C3)C1)C2`, the inhibition in vivo at 4 mg/kg (Canis familiaris [5]) was 36%, the inhibition in vivo at 8 mg/kg (Canis familiaris [6]) was 81% and the Activity (Canis familiaris [2]) was “Toxic”. For the same compound, the Activity (Canis familiaris [3]) was “Toxic” and the Activity (Canis familiaris [4]) was “Toxic”.
Work on `Cl.N=C(CS)NCCC12CC3CC(CC(C3)C1)C2` yielded an inhibition in vivo at 4 mg/kg (Canis familiaris [5]) of 0%, an inhibition in vivo at 8 mg/kg (Canis familiaris [6]) of 61% and an inhibition in vivo at 16 mg/kg (Canis familiaris [1]) of 100%. The Activity (Canis familiaris [2]) was “Toxic”, the Activity (Canis familiaris [3]) was “Toxic” and the Activity (Canis familiaris [4]) was “Toxic”.
For `Cl.N=C(CS)NC(Cc1ccccc1)c1ccccc1` (stereo unspecified), the inhibition in vivo at 16 mg/kg (Canis familiaris [1]) was 84%, the Activity (Canis familiaris [2]) was “Toxic” and the Activity (Canis familiaris [3]) was “Toxic”. For the same compound, the Activity (Canis familiaris [4]) was “Toxic”.
For `Cl.N=C(CS)NCC12CCC(CC1)CC2`, the inhibition in vivo at 4 mg/kg (Canis familiaris [5]) was 48%, the inhibition in vivo at 8 mg/kg (Canis familiaris [6]) was 87% and the Activity (Canis familiaris [2]) was “Toxic”. For the same compound, the Activity (Canis familiaris [3]) was “Toxic” and the Activity (Canis familiaris [4]) was “Toxic”.
For `Cl.N=C(CS)NCc1ccccc1`, the inhibition in vivo at 4 mg/kg (Canis familiaris [5]) was 29%, the inhibition in vivo at 8 mg/kg (Canis familiaris [6]) was 83% and the Activity (Canis familiaris [2]) was “Toxic”. The Activity (Canis familiaris [3]) was “Toxic” and the Activity (Canis familiaris [4]) was “Toxic”.
For `CC(C)(C)CNC(=N)CO.Cl`, the inhibition in vivo at 8 mg/kg (Canis familiaris [6]) was 22%, the inhibition in vivo at 16 mg/kg (Canis familiaris [1]) was 61% and the Activity (Canis familiaris [2]) was “Toxic”. For the same compound, the Activity (Canis familiaris [3]) was “Toxic” and the Activity (Canis familiaris [4]) was “Toxic”.

Reference: ChEMBL document CHEMBL3227926, “2-Mercaptoacetamidines as gastric antisecretory agents” (J Med Chem, 1979)
